Measured values published in ChEMBL document CHEMBL4011617, “Ugi Reaction-Derived α-Acyl Aminocarboxamides Bind to Phosphatidylinositol 3-Kinase-Related Kinases, Inhibit HSF1-Dependent Heat Shock Response, and Induce Apoptosis in Multiple Myeloma Cells” (J Med Chem, 2017).
The source made the active and inactive calls. No cut-off for these calls is given here.

Legend:
INA-6 [1] = assay: Inhibition of heat shock response in human INA-6 cells assessed as reduction in HSF-1 mediated upregulation of the heat shock protein HSP72 at 50 uM preincubated for 4 hrs followed by HSP90 inhibitor and HSR inducer NVP-AUY922 addition measured after 4 hrs by Western blot method; type: functional, cell-based
Summary of the method: (§1)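 INA-6 myeloma cells pretreated with test compound for 4 h, then co-treated with the HSP90 inhibitor/HSR inducer NVP-AUY922 for a further 4 h. Cells harvested; HSP72, HSP27, HSF1 or phospho-HSF1 probed by Western blot with β-actin as loading control. DMSO-only cells were the negative control; NVP-AUY922-only cells were the positive control.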

INA-6 [2] = assay: Inhibition of heat shock response in human INA-6 cells assessed as reduction in HSF-1 mediated upregulation of the heat shock protein HSP72 at 50 uM preincubated for 4 hrs followed by HSP90 inhibitor and HSR inducer NVP-AUY922 addition measured after 4 hrs by ELISA; type: functional, cell-based
Summary of the method: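 HSP72 quantified by ELISA in the same protein lysates used for Western blots. INA-6 cells received compound for 4 h, then NVP-AUY922 co-treatment for 4 h more to stimulate HSF1. DMSO-only and NVP-AUY922-only cells served as negative and positive controls.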

INA-6 [3] = assay: Inhibition of heat shock response in human INA-6 cells assessed as reduction in HSF-1 mediated upregulation of the heat shock protein HSP27 at 50 uM preincubated for 4 hrs followed by HSP90 inhibitor and HSR inducer NVP-AUY922 addition measured after 4 hrs by Western blot method; type: functional, cell-based; summary of the method: as §1
INA-6 [4] = assay: Inhibition of heat shock response in human INA-6 cells assessed as reduction in HSF-1 mediated upregulation of the heat shock protein HSP27 at 50 uM preincubated for 4 hrs followed by HSP90 inhibitor and HSR inducer NVP-AUY922 addition measured after 4 hrs by ELISA; type: functional, cell-based
[5] = target: T1, Heat shock factor protein 1 (Homo sapiens) (UniProt Q00613); assay: Inhibition of NVP-AUY922-induced HSF-1 phosphorylation at S326 residue in human INA-6 cells at 50 uM preincubated for 4 hrs followed by NVP-AUY922 addition measured after 4 hrs by Western blot method; type: cell-based; summary of the method: as §1
T1 sequence (whole entry): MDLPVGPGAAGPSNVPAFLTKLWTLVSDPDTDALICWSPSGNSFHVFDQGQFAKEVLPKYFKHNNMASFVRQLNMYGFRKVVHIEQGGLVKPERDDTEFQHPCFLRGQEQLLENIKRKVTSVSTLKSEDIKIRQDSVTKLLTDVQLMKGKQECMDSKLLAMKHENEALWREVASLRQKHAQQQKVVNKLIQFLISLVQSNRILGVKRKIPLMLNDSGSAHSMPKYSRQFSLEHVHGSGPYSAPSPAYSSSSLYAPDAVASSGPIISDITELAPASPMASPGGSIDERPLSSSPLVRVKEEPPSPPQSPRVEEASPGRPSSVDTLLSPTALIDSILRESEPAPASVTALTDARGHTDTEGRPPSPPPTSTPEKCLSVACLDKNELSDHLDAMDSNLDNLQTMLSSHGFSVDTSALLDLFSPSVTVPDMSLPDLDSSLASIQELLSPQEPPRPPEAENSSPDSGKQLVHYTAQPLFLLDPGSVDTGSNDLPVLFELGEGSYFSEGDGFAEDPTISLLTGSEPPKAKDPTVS

INA-6 [6] = assay: Downregulation of NVP-AUY922-induced HSF-1 protein expression in human INA-6 cells at 50 uM preincubated for 4 hrs followed by NVP-AUY922 addition measured after 4 hrs by Western blot method; type: functional, cell-based; summary of the method: as §1

Structure (SMILES)	heat shock response inhibition (active/not active) (INA-6 [1])	HSP72 upregulation inhibition (active/not active) (INA-6 [2])	activity call (active/not active) for inhibition of HSP27 upregulation (INA-6 [3])	heat shock response inhibition (active/not active) (INA-6 [4])	inhibition [5]	Activity (INA-6 [6])
C/C=C/C(=O)N(Cc1ccco1)C(C(=O)NC1CCCCC1)c1ccccc1Br (racemic)	inactive	inactive	inactive	–	–	–
CCCN(C(=O)/C=C/c1ccccc1)C(C(=O)NCCN1CCOCC1)c1ccccc1Br (racemic)	inactive	inactive	inactive	–	–	–
O=C(NCCN1CCOCC1)C(c1ccccc1)N(Cc1ccccc1)C(=O)/C=C/c1ccc(Cl)cc1Cl (racemic)	Active	Active	Active	Active	Active	Active
C=CC(=O)N(CCOCCO)C(C(=O)NC(C)(C)C)c1ccccc1Br (racemic)	inactive	inactive	inactive	–	–	–
C=CC(=O)N(CCc1ccc(OC)c(OC)c1)C(C(=O)NCCCCC)c1ccccc1Br (racemic)	Active	Active	Active	Active	Active	Active
O=C(NCc1ccccc1)C(c1ccc(OCCBr)cc1)N(C(=O)CCc1ccccc1)C1CC1 (racemic)	Active	Active	Active	Active	Active	Active
C/C=C/C(=O)N(Cc1ccccc1Cl)C(C(=O)NC(C)(C)C)c1ccccc1Br (racemic)	Active	Active	Active	Active	Active	Active
O=C(NCCN1CCOCC1)C(c1ccccc1Br)N(Cc1ccccc1)C(=O)/C=C/c1ccc(Cl)cc1Cl (racemic)	Active	Active	Active	Active	Active	Active
O=C(NCc1ccccc1)C(c1ccc(Br)cc1)N(C(=O)CCc1ccc(O)cc1)C1CC1 (racemic)	Active	Active	Active	Active	Active	Active
O=C(NCc1ccccc1)C(c1ccccc1Br)N(Cc1ccccc1)C(=O)/C=C/c1ccccc1 (racemic)	inactive	inactive	inactive	–	–	–
O=C(NCc1ccccc1)C(c1ccc(Br)cc1)N(C(=O)CCc1ccccc1)C1CC1 (racemic)	Active	Active	Active	Active	Active	Active
NCCOCCOCCNCCOc1ccc(C(C(=O)NCc2ccccc2)N(C(=O)CCc2ccc(O)cc2)C2CC2)cc1 (configuration not stated)	–	inactive	inactive	inactive	–	–
